# Test results: ChEMBL document CHEMBL1134350, “seco-Cyclothialidines: new concise synthesis, inhibitory activity toward bacterial and human DNA topoisomerases, and antibacterial properties” (J Med Chem, 2001)
# Experiments:
# DNA topoisomerase 1 = target: T1, DNA topoisomerase 1 (Homo sapiens, UniProt P11387); assay: Antibacterial activity against human DNA Topo I.
# T1 sequence (P11387 whole entry): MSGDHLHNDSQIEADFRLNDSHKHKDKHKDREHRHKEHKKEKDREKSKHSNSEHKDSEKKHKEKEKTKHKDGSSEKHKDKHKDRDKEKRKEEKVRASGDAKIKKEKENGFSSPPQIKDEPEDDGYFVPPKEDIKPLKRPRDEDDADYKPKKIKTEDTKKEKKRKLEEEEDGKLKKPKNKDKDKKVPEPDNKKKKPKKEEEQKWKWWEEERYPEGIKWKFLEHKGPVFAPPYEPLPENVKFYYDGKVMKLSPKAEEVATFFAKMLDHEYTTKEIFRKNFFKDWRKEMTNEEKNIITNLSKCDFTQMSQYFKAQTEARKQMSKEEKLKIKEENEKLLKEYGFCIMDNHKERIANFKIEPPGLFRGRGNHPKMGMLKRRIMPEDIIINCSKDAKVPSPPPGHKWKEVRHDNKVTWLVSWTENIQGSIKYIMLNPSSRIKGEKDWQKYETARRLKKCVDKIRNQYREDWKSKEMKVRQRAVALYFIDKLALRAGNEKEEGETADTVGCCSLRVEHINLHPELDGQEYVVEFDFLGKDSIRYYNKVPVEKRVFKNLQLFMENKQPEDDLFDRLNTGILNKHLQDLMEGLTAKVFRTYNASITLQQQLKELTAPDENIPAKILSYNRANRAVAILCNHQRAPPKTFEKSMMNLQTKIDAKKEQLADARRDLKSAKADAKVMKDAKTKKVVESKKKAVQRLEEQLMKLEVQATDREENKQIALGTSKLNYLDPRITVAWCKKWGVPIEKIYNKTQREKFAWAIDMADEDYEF
# Procedure, shortened: (§1)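 Human topoisomerase reactions used supercoiled pBR322 (100 ng) with 1 unit enzyme in the supplier's reaction buffer and compounds in DMSO. Incubation was 30 min, stopped with SDS/sucrose dye.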
# Staphylococcus aureus [1] = assay: Antibacterial activity against Staphylococcus aureus 133.; format: functional
# Procedure, shortened: (§2)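 Agar dilution MIC on IsoSensitest agar or Mueller Hinton agar with 10% horse blood and IsoVitaleX. Overnight cultures were grown in BHI broth for staphylococci and enterobacteria, or in BHI plus 10% bovine serum for streptococci and enterococci, then diluted 1:100. Compounds were tested at 0.125-64 µg/mL. Plates were incubated aerobically at 37 °C for about 20 h. MIC = first concentration with no visible growth.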
# [2] = test system: Staphylococcus epidermidis; assay: Antibacterial activity against Staphylococcus epidermidis 193.; format: functional; procedure, shortened: as §2
# [3] = test system: Staphylococcus saprophyticus; assay: Antibacterial activity against Staphylococcus saprophyticus 2916.; format: functional; procedure, shortened: as §2
# Streptococcus pyogenes [4] = assay: Antibacterial activity against Streptococcus pyogenes 7029.; format: functional; procedure, shortened: as §2
# Escherichia coli = assay: Antibacterial activity against Escherichia coli Neumann.; format: functional; procedure, shortened: as §2
# Staphylococcus aureus [5] = assay: Antibacterial activity against Staphylococcus aureus 48 N.; format: functional; procedure, shortened: as §2
# Staphylococcus aureus [6] = assay: Antibacterial activity against Staphylococcus aureus 9TV.; format: functional; procedure, shortened: as §2
# Proteus mirabilis = assay: Antibacterial activity against Proteus mirabilis 1235.; format: functional; procedure, shortened: as §2
# Klebsiella pneumoniae [7] = assay: Antibacterial activity against Klebsiella pneumoniae 63.; format: functional; procedure, shortened: as §2
# Klebsiella pneumoniae [8] = assay: Antibacterial activity against Klebsiella pneumoniae 8085.; format: functional; procedure, shortened: as §2
# Streptococcus pyogenes [9] = assay: Antibacterial activity against Streptococcus pyogenes Wacker.; format: functional; procedure, shortened: as §2
# Streptococcus pyogenes [10] = assay: Antibacterial activity against Streptococcus pyogenes 4851.; format: functional; procedure, shortened: as §2
# Enterococcus faecalis [11] = assay: Antibacterial activity against Enterococcus faecalis 27251.; format: functional; procedure, shortened: as §2
# Streptococcus pyogenes [12] = assay: Antibacterial activity against Streptococcus pyogenes 4333.; format: functional; procedure, shortened: as §2
# Proteus vulgaris = assay: Antibacterial activity against Proteus vulgaris 1017.; format: functional; procedure, shortened: as §2
# DNA topoisomerase II = DNA topoisomerase II (Homo sapiens, UniProt P11388+Q02880); assay: […] human DNA Topoisomerase II; format: protein assay; procedure, shortened: as §1
# Enterococcus faecalis [13] = assay: Antibacterial activity against Enterococcus faecalis 27253.; format: functional; procedure, shortened: as §2
# Staphylococcus aureus [14] = assay: Antibacterial activity against Staphylococcus aureus 25470.; format: functional; procedure, shortened: as §2
# Staphylococcus aureus [15] = assay: Antibacterial activity against Staphylococcus aureus 25701.; format: functional; procedure, shortened: as §2
# Enterococcus faecium [16] = assay: Antibacterial activity against Enterococcus faecium L4001.; format: functional; procedure, shortened: as §2
# Enterococcus faecium [17] = assay: Antibacterial activity against Enterococcus faecium 27266.; format: functional; procedure, shortened: as §2
# [18] = test system: Staphylococcus haemolyticus; assay: Antibacterial activity against Staphylococcus haemolyticus 146.; format: functional; procedure, shortened: as §2
# Staphylococcus aureus [19] = assay: Antibacterial activity against Staphylococcus aureus 44(25508).; format: functional; procedure, shortened: as §2
# [20] = test system: Staphylococcus epidermidis; assay: Antibacterial activity against Staphylococcus epidermidis.; format: functional; procedure, shortened: as §2
# Enterococcus faecalis [21] = assay: Antibacterial activity against Enterococcus faecalis.; format: functional; procedure, shortened: as §2
# Streptococcus pyogenes [22] = assay: Antibacterial activity against Streptococcus pyogenes.; format: functional; procedure, shortened: as §2
# Staphylococcus aureus [23] = assay: Antibacterial activity against Staphylococcus aureus 25923.; format: functional; procedure, shortened: as §2
# Staphylococcus aureus [24] = assay: Antibacterial activity against Staphylococcus aureus QR-54.; format: functional; procedure, shortened: as §2
MIC (Staphylococcus aureus [1]) [µg/mL],MIC [2] [µg/mL],MIC [3] [µg/mL],MIC (Streptococcus pyogenes [4]) [µg/mL],MIC (Escherichia coli) [µg/mL],MIC (Staphylococcus aureus [5]) [µg/mL],MIC (Staphylococcus aureus [6]) [µg/mL],MIC (Proteus mirabilis) [µg/mL],MIC (Klebsiella pneumoniae [7]) [µg/mL],MIC (Klebsiella pneumoniae [8]) [µg/mL],MIC (Streptococcus pyogenes [9]) [µg/mL],MIC (Streptococcus pyogenes [10]) [µg/mL],MIC (Enterococcus faecalis [11]) [µg/mL],MIC (Streptococcus pyogenes [12]) [µg/mL],MIC (Proteus vulgaris) [µg/mL],MIC (Enterococcus faecalis [13]) [µg/mL],MIC (Staphylococcus aureus [14]) [µg/mL],MIC (Staphylococcus aureus [15]) [µg/mL],MIC (Enterococcus faecium [16]) [µg/mL],MIC (Enterococcus faecium [17]) [µg/mL],SMILES,also measured
1,0.5,1,2,> 64,1,1,> 64,> 64,> 64,1,1,2,1,> 64,1,1,1,2,2,COC(=O)c1c(Br)c(OC)cc(O)c1CSC[C@H](Nc1nc(-c2ccc([N+](=O)[O-])cc2)cs1)C(=O)OC,IC50 (DNA topoisomerase 1): > 392 µM; IC50 (DNA topoisomerase II): 15 µg/mL; MIC [18]: 1 µg/mL; MIC (Staphylococcus aureus [19]): 2 µg/mL
0.25,< 0.12,< 0.12,0.5,> 64,0.25,0.25,> 64,> 64,> 64,0.25,0.25,0.5,0.25,> 64,0.5,0.25,< 0.12,0.5,0.5,COC(=O)c1c(Br)c(OC)cc(O)c1CSC[C@H](Nc1nc(-c2ccc([N+](=O)[O-])cc2)cs1)C1=NOCCO1,IC50 (DNA topoisomerase 1): > 375 µM; IC50 (DNA topoisomerase II): 60 µg/mL; MIC [18]: < 0.12 µg/mL; MIC (Staphylococcus aureus [19]): 0.25 µg/mL
0.25,< 0.12,0.25,0.5,> 64,0.25,0.25,> 64,> 64,> 64,0.25,0.25,0.5,< 0.12,> 64,0.25,0.25,< 0.12,0.5,0.5,COC(=O)c1c(Br)c(OC)cc(O)c1CSC[C@H](Nc1nc(-c2ccc([N+](=O)[O-])cc2)cs1)c1nc(C)no1,IC50 (DNA topoisomerase 1): > 377 µM; MIC [20]: 0.12 µg/mL; MIC (Enterococcus faecalis [21]): 0.25 µg/mL; MIC (Streptococcus pyogenes [22]): 0.12 µg/mL; IC50 (DNA topoisomerase II): 60 µg/mL; MIC (Staphylococcus aureus [23]): 0.12 µg/mL; MIC (Staphylococcus aureus [24]): 0.25 µg/mL; MIC [18]: 0.25 µg/mL; MIC (Staphylococcus aureus [19]): 0.25 µg/mL
> 64,> 64,> 64,> 64,> 64,> 64,> 64,> 64,> 64,> 64,> 64,> 64,> 64,64,> 64,> 64,> 64,> 64,> 64,> 64,COC(=O)c1c(Br)c(OC)cc(O)c1CSC[C@@H](Nc1nc(-c2ccc([N+](=O)[O-])cc2)cs1)C1=NOCCO1,MIC [18]: > 64 µg/mL; MIC (Staphylococcus aureus [19]): > 64 µg/mL
